Experimental data gathered from unrelated publications.
Target: Serine/threonine-protein kinase 16 (STK16, Homo sapiens, UniProt O75716)

CN(C)c1nccc(-c2cnc3ncccn23)n1 — remaining binding (binding; 1 µM): 92%
O=C(NCCCN1CCOCC1)c1ccc(Nc2nccc(-c3cc4ccccc4s3)n2)cc1 — remaining binding (binding, competition with immobilised ligand; 1 µM): 32%
CCC(=O)N[C@@H]1CC[C@H](C(=O)N(C)c2ccc(-c3nc4ccccc4o3)cc2)C1 — remaining binding (cell-free assay, competition with immobilised ligand; 1 µM): 100%
CCN1CCN(Cc2ccc(C(=O)Nc3ccc(C)c(Oc4ccc5c(c4)CC(=O)N5)c3)cc2C(F)(F)F)CC1 — remaining binding (binding, competition with immobilised ligand; 1 µM): 100%
O=C(Nc1c[nH]nc1C(=O)NC1CCNCC1)c1cc(F)cc(F)c1 — remaining binding (binding, competition with immobilised ligand; 1 µM): 100%
O=C(N1CCS(=O)(=O)CC1)N1C[C@H](c2ccc(OC(F)(F)F)cc2)C[C@H](c2nc(C3CC3)no2)C1 — remaining binding (cell-free assay, competition with immobilised ligand; 1 µM): 100%
N[C@@H]1CCN(c2nccc(-c3cnn4ncccc34)n2)C1 — remaining binding (binding; 1 µM): 100%
COc1cnc(Nc2cccc(S(N)(=O)=O)c2)nc1N1CCN(c2ccccc2)C(=O)C1 — remaining binding (binding, competition with immobilised ligand; 1 µM): 30%
CCCCN(CCCC)C(=O)CN1C[C@H](c2cc(OC)c3c(c2)OCO3)[C@@H](C(=O)O)[C@@H]1CC(C)(C)CCC — remaining binding (cell-free assay, competition with immobilised ligand; 1 µM): 100%
COc1ncc2cc3ccccc3nc2c1C#N — remaining binding (cell-free assay, competition with immobilised ligand; 5 µM): 90%
O=C(NCCCN1CCOCC1)c1ccc(Nc2ncc(Cl)c(-c3ccc(Cl)s3)n2)cc1 — remaining binding (binding, competition with immobilised ligand; 1 µM): 1.1%
CCCOc1ccc([C@H]2[C@H](C(=O)O)[C@@H](c3ccc4c(c3)OCO4)CN2CC(=O)Nc2c(CC)cccc2CC)cc1 — remaining binding (cell-free assay, competition with immobilised ligand; 1 µM): 72%
Cc1cnn2ncc(-c3ccnc(N(C)C)n3)c2c1 — remaining binding (binding; 1 µM): 91%
Nc1ncc2c(n1)-c1c([nH]c3ccc(C#CC4CC4)cc13)CCCC2 — remaining binding (binding, competition with immobilised ligand; 1 µM): 100%
CC1CCCN1c1nccc(-c2cnn3ncccc23)n1 (stereo not drawn) — remaining binding (binding; 1 µM): 86%
Cc1cnc(Nc2ccc(C(=O)N3CCC(N4CCCC4)CC3)cc2)nc1-c1cc2ccccc2s1 — remaining binding (binding, competition with immobilised ligand; 1 µM): 3.4%
c1cnn2ncc(-c3ccnc(N4CCC45COC5)n3)c2c1 — remaining binding (binding; 1 µM): 78%
CN(C)C(=O)Cn1cc(-c2nc([C@@](C)(c3ccc(-c4cnc(N)nc4)cc3)C3CC3)no2)cn1 — remaining binding (cell-free assay, competition with immobilised ligand; 1 µM): 100%
C[C@@H](c1ccc(-n2cnc3c(N)ncnc32)cc1)N1CCc2nn(C)c(Cc3ccccc3)c2C1=O — remaining binding (binding, competition with immobilised ligand; 0.1 µM): 85%
COc1ccnn2ncc(-c3ccnc(N(C)C)n3)c12 — remaining binding (binding; 1 µM): 85%
CN(C)CC#Cc1ccc(OCCCc2sc(N3CCc4cccc(C(=O)Nc5nc6ccccc6s5)c4C3)nc2C(=O)O)c(F)c1 — remaining binding (cell-free assay, competition with immobilised ligand; 1 µM): 92%
